Data set [1] in a line: folding enthalpy; higher = less favourable; fluorescence melt of hairpins on a sequencing array, two-state fit. As to conditions: sodium 0.088 M. An outline of the steps:
(§1)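 Melting temperature and folding enthalpy were derived from bootstrapped two-state fits. The fitted temperatures were raised by 9.35 °C to agree with UV melts, and four replicates were combined by inverse variance. The underlying data were Cy3 fluorescence images of library hairpins, with annealed Cy3 and quencher oligos, on a sequenced MiSeq flow cell in 50 mM Na-HEPES pH 8.0, 25 mM NaCl, taken in 2.5 °C steps up to 60 °C, normalised to pre-quench Cy3 and to control constructs.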

A short description of data set [2]: melting temperature; fluorescence melt of hairpins on a sequencing array, two-state fit, raised by 9.35 °C to match UV melts. As to conditions: sodium 0.088 M. An outline of the steps: as §1

Consider GCTAACGAAAGTTAAAGC ((((((....)))..))), for which the folding enthalpy in data set [1] is -18.5 kcal/mol. In data set [2], the Tm amounted to 36.7 °C.

On to GCTAACGAAAGTTAGAGC ((((((....)))..))), for which the folding enthalpy in data set [1] is -16.1 kcal/mol. The Tm in data set [2] was 45.8 °C.

With GCTAACGAAAGTTGAAGC ((((((....)))..))), the folding enthalpy in data set [1] is -15.2 kcal/mol. Besides, in data set [2], the Tm amounted to 34.6 °C.

Consider GCTAACGGAAACGCTAGC ((((.((....)).)))), for which, in data set [1], the folding enthalpy is -33.9 kcal/mol. For the same sequence, in data set [2], the Tm worked out at 44.8 °C.

Consider GCTAACTCGAAAGAGAGC (((..(((....)))))), for which, in data set [1], the folding enthalpy was -16.5 kcal/mol. For the same sequence, the Tm in data set [2] is 32 °C.

For GCTAAGCGAAAGCATTGC ((.(.((....)).).)), the folding enthalpy in data set [1] was -19.9 kcal/mol. Besides, in data set [2], the Tm was 36.2 °C.

Regarding GCTAAGCGAAAGCCCAGC (((..((....))..))), in data set [1], the folding enthalpy was -16.8 kcal/mol. Besides, the Tm in data set [2] was determined as 34.5 °C.

In the case of GCTAAGCGAAAGCCTAGC ((((.((....)).)))), the folding enthalpy in data set [1] is -21.9 kcal/mol. Moreover, in data set [2], the Tm turned out to be 49.1 °C.

In the case of GCTAAGCGAAAGCGTAGC ((((.((....)).)))), the folding enthalpy in data set [1] was -20.3 kcal/mol. Besides, in data set [2], the Tm amounted to 61.5 °C.

As to GCTAAGCGAAAGCTAGGC ((..(((....)))..)), in data set [1], the folding enthalpy is -17.6 kcal/mol. For the same sequence, the Tm in data set [2] is 47.4 °C.

In the case of GCTAAGCGAAAGCTTTGC ((.((((....)))).)), the folding enthalpy in data set [1] was -30.6 kcal/mol. The Tm in data set [2] stood at 59.5 °C.

For the sequence GCTAAGGGAAACCTTAGC (((((((....))))))), the folding enthalpy in data set [1] was -40.7 kcal/mol. In addition, the Tm in data set [2] was determined as 59.8 °C.

With GCTAATGAAAATTAGC ((((((....)))))), the folding enthalpy in data set [1] was -31.7 kcal/mol. The Tm in data set [2] came out at 50 °C.

In the case of GCTAATGGAAACGTTAGC (((((.(....).))))), in data set [1], the folding enthalpy is -29.7 kcal/mol. In addition, in data set [2], the Tm was 43.9 °C.

In the case of GCTACACGAAAGTGAGC (((.(((....)))))), the folding enthalpy in data set [1] is -19.2 kcal/mol. The Tm in data set [2] is 49.4 °C.

Turning to GCTACACGAAAGTGCAGC (((.(((....))).))), the folding enthalpy in data set [1] was -42.1 kcal/mol. Further, in data set [2], the Tm stood at 53.1 °C.

GCTACCGCGAAAGCGAGC (((..(((....)))))): in data set [1], the folding enthalpy is -11.5 kcal/mol. For the same sequence, in data set [2], the Tm was found to be 35.9 °C.

GCTACCGGAAACGGTGGC ((.((((....)))).)): in data set [1], the folding enthalpy was -33.8 kcal/mol. Also, the Tm in data set [2] was 60 °C.

Regarding GCTACGCGAAAGCAAAGC (((..((....))..))), in data set [1], the folding enthalpy is -13.2 kcal/mol. Also, the Tm in data set [2] stood at 44.1 °C.

Consider GCTACGCGAAAGCATTGC ((.(.((....)).).)), for which, in data set [1], the folding enthalpy is -12.7 kcal/mol. The Tm in data set [2] came out at 38.7 °C.

With GCTACGCGAAAGCCGAGC (((..((....))..))), in data set [1], the folding enthalpy was -15.6 kcal/mol. In addition, the Tm in data set [2] turned out to be 43.4 °C.

As to GCTACGCGAAAGCCTTGC ((.(.((....)).).)), the folding enthalpy in data set [1] is -9.85 kcal/mol. The Tm in data set [2] turned out to be 29.6 °C.

For the sequence GCTACGCGAAAGCGCAGC (((.(((....))).))), the folding enthalpy in data set [1] is -32.5 kcal/mol. In data set [2], the Tm was determined as 55.7 °C.

Take GCTACGCGAAAGCTGAGC (((..((....))..))): the folding enthalpy in data set [1] was -15.2 kcal/mol. Also, the Tm in data set [2] turned out to be 46.2 °C.

GCTACGCGAAAGCTTGGC ((.(.((....)).).)): the folding enthalpy in data set [1] is -17.4 kcal/mol. Moreover, in data set [2], the Tm is 41.1 °C.

For the sequence GCTACGCGAAAGCTTTGC ((.(.((....)).).)), the folding enthalpy in data set [1] was -13 kcal/mol. In addition, the Tm in data set [2] was found to be 36.7 °C.

For GCTACGGAAACGTAGC ((((((....)))))), in data set [1], the folding enthalpy was -42 kcal/mol. Besides, in data set [2], the Tm was 66.5 °C.

Take GCTACGGGAAACCGCAAC (.(.(((....))).).): the folding enthalpy in data set [1] is -9.56 kcal/mol. For the same sequence, the Tm in data set [2] was determined as 24.1 °C.

On to GCTACGTCGAAAGACAGC (((..(((....)))))), for which the folding enthalpy in data set [1] is -16.2 kcal/mol. Also, the Tm in data set [2] came to 36.4 °C.

For the sequence GCTACTGCGAAAGCAAGC (((..(((....)))))), the folding enthalpy in data set [1] was -11.4 kcal/mol. Further, in data set [2], the Tm is 34.7 °C.

With GCTACTGGAAACAATAGC ((((.((....)).)))), the folding enthalpy in data set [1] was -18.5 kcal/mol. Further, the Tm in data set [2] stood at 31.3 °C.

With GCTACTGGAAACAGTAAC (.(((((....))))).), the folding enthalpy in data set [1] is -16 kcal/mol. Moreover, the Tm in data set [2] came out at 31.5 °C.

Take GCTACTGGAAACAGTAGC (((((((....))))))): the folding enthalpy in data set [1] is -44.5 kcal/mol. The Tm in data set [2] was determined as 64 °C.

Turning to GCTACTGGAAACGGTAGC (((((.(....).))))), in data set [1], the folding enthalpy was -37.5 kcal/mol. The Tm in data set [2] came out at 50.2 °C.

Turning to GCTAGACGAAAGTCAGC (((.(((....)))))), the folding enthalpy in data set [1] was -23.1 kcal/mol. Besides, in data set [2], the Tm is 54.2 °C.

For the sequence GCTAGAGCGAAAGCTAGC (((..(((....)))))), in data set [1], the folding enthalpy is -21.7 kcal/mol. Moreover, the Tm in data set [2] was 47.4 °C.

Source of the values: the array DNA melting data of Ke et al. (doi:10.1101/2024.01.08.574731).
